SMILES strings stand for the structures. The source made the active and inactive calls. No cut-off for these calls is given here. A value given as a limit tells only on which side of the number the result lay.

System in the first experiment: not listed separately
The experiment can be described thus: Cytotoxicity against mouse EMT6/KU cells in hypoxic condition for 5 hrs measured after 7 to 10 days. Type of experiment: functional, cell-based. A digest of the protocol: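 Drug medium (DMSO stock diluted in medium) was added and the cells were held 5 h at 37 °C in a hypoxic chamber flushed with 5% CO2/95% N2. After drug removal, colonies grew 7–10 days, then were methanol-fixed, Giemsa-stained and counted for surviving fraction.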
Take `Cn1cc(C[C@H](NC(=O)OC(C)(C)C)C(=O)NCCCCNc2nc3ccccc3[n+]([O-])n2)c2ccccc21`: the IC50 was 33 µM.

Regarding `Cn1cc(C[C@H](NC(=O)OC(C)(C)C)C(=O)NCCCCCNc2nc3ccccc3[n+]([O-])n2)c2ccccc21`, the IC50 stood at 33 µM.

`Cn1cc(C[C@H](NC(=O)OC(C)(C)C)C(=O)NCCCCNc2n[n+]([O-])c3ccccc3[n+]2[O-])c2ccccc21` came in with an IC50 of 8 µM.

For `Cn1cc(C[C@H](NC(=O)OC(C)(C)C)C(=O)NCCCCCNc2n[n+]([O-])c3ccccc3[n+]2[O-])c2ccccc21`, the IC50 worked out at 7.1 µM.

The molecule `Nc1nc2ccccc2[n+]([O-])n1` gave an IC50 of over 40 µM.

As for `Nc1n[n+]([O-])c2ccccc2[n+]1[O-]` [TIRAPAZAMINE], the midpoint of inhibition, the IC50, lay at 12 µM.

Another experiment deals with Indoleamine 2,3-dioxygenase 1 (Homo sapiens, UniProt P14902). In words: Inhibition of indoleamine 2,3-dioxygenase in aerobic condition.
`Cn1cc(C[C@H](NC(=O)OC(C)(C)C)C(=O)NCCCCNc2nc3ccccc3[n+]([O-])n2)c2ccccc21` came in with an inhibition constant Ki of 87.1 µM.

Turning to `O=C(NCCCCCNc1nc2ccccc2[n+]([O-])n1)C(F)(F)F`, the result was inactive.

Turning to `Cn1cc(C[C@H](NC(=O)OC(C)(C)C)C(=O)NCCCCCNc2nc3ccccc3[n+]([O-])n2)c2ccccc21`, the Ki was 76.3 µM.

`Cn1cc(C[C@H](NC(=O)OC(C)(C)C)C(=O)NCCCCNc2n[n+]([O-])c3ccccc3[n+]2[O-])c2ccccc21` had an inhibitory constant (Ki) of 367 µM. This Ki lies about 4.8-fold higher than the previous one.

Molecule `Cn1cc(C[C@H](NC(=O)OC(C)(C)C)C(=O)NCCCCCNc2n[n+]([O-])c3ccccc3[n+]2[O-])c2ccccc21` returned a Ki of 197 µM.

As for `Cn1cc(C[C@H](NC(=O)OC(C)(C)C)C(=O)O)c2ccccc21`, the outcome was inactive.

`Nc1nc2ccccc2[n+]([O-])n1`: the result was inactive.

In the case of `O=C(NCCCCNc1nc2ccccc2[n+]([O-])n1)C(F)(F)F`, the result was inactive.

With `O=C(NCCCCCNc1n[n+]([O-])c2ccccc2[n+]1[O-])C(F)(F)F`, the outcome was inactive.

Consider `O=C(NCCCCNc1n[n+]([O-])c2ccccc2[n+]1[O-])C(F)(F)F`, for which the outcome was inactive.

Turning to `Nc1n[n+]([O-])c2ccccc2[n+]1[O-]` [TIRAPAZAMINE], the result was inactive.

System in another experiment: not listed separately
In words: Cytotoxicity against mouse EMT6/KU cells in aerobic condition for 5 hrs measured after 7 to 10 days. It counts as functional, cell-based. A digest of the protocol:
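Late-log cells were plated at 10^3, 5×10^2 or 2×10^2 per dish and grown 24 h. Drug in DMSO diluted in medium was then given in a CO2 incubator at 37 °C for 5 h. After washout, colonies grew 7–10 days and were methanol-fixed, Giemsa-stained and counted.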
Turning to `Cn1cc(C[C@H](NC(=O)OC(C)(C)C)C(=O)NCCCCNc2nc3ccccc3[n+]([O-])n2)c2ccccc21`, the half-inhibitory concentration (IC50) was determined as 36 µM.

`Cn1cc(C[C@H](NC(=O)OC(C)(C)C)C(=O)NCCCCCNc2nc3ccccc3[n+]([O-])n2)c2ccccc21` returned an IC50 of 42 µM. The IC50 values of the last two molecules are within 1.5-fold of each other.

In turn, `Cn1cc(C[C@H](NC(=O)OC(C)(C)C)C(=O)NCCCCNc2n[n+]([O-])c3ccccc3[n+]2[O-])c2ccccc21` yielded an IC50 of over 40 µM.

`Cn1cc(C[C@H](NC(=O)OC(C)(C)C)C(=O)NCCCCCNc2n[n+]([O-])c3ccccc3[n+]2[O-])c2ccccc21` registered an IC50 of 35 µM.

Turning to `Nc1nc2ccccc2[n+]([O-])n1`, the IC50 was over 80 µM.

As for `Nc1n[n+]([O-])c2ccccc2[n+]1[O-]` [TIRAPAZAMINE], the IC50 is 38 µM.

System in a further experiment: not listed separately
In words: Hypoxic cytotoxicity ratio of IC50 for mouse EMT6/KU cells in aerobic condition to IC50 for mouse EMT6/KU cells in hypoxic condition. It counts as functional. A digest of the protocol: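 IC50 values came from clonogenic survival of EMT6/KU cells after 5 h drug exposure at 37 °C, either aerobic (CO2 incubator) or hypoxic (5% CO2/95% N2 chamber), with Giemsa-stained colonies counted after 7–10 days. The ratio is IC50(aerobic)/IC50(hypoxic).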
As to `Cn1cc(C[C@H](NC(=O)OC(C)(C)C)C(=O)NCCCCNc2nc3ccccc3[n+]([O-])n2)c2ccccc21`, the “Ratio IC50” value is 1.1.

Consider `Cn1cc(C[C@H](NC(=O)OC(C)(C)C)C(=O)NCCCCCNc2nc3ccccc3[n+]([O-])n2)c2ccccc21`, for which the “Ratio IC50” value was found to be 1.3.

In the case of `Cn1cc(C[C@H](NC(=O)OC(C)(C)C)C(=O)NCCCCNc2n[n+]([O-])c3ccccc3[n+]2[O-])c2ccccc21`, the “Ratio IC50” value is given as over 5.

For the molecule `Cn1cc(C[C@H](NC(=O)OC(C)(C)C)C(=O)NCCCCCNc2n[n+]([O-])c3ccccc3[n+]2[O-])c2ccccc21`, the “Ratio IC50” value was found to be 4.9.

For `Nc1n[n+]([O-])c2ccccc2[n+]1[O-]` [TIRAPAZAMINE], the “Ratio IC50” value was 3.2.

The term IC50 denotes the concentration that gives 50% inhibition. The term Ki denotes the equilibrium dissociation constant of an inhibitor or competing ligand from its target. A low value points to tighter binding.

The values are drawn from ChEMBL document CHEMBL1151788, “Synthesis and biological activity of 1-methyl-tryptophan-tirapazamine hybrids as hypoxia-targeting indoleamine 2,3-dioxygenase inhibitors” (Bioorg Med Chem, 2008).
